ChEMBL document CHEMBL1221194, “Forward chemical genetic approach identifies new role for GAPDH in insulin signaling” (Nat Chem Biol, 2007)
pIC50: −log10 of the molar value. The source made the active and inactive calls. The calls are words filed in the database; no cut-off is given here.

Key:
[1] = molecular target: Glyceraldehyde-3-phosphate dehydrogenase (Mus musculus) (UniProt P16858); experiment: Inhibition of GAPDH in mouse 3T3-L1 cells assessed as 2-NBD-glucose uptake after 15 mins; type: cell-based
In short: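 3T3-L1 preadipocytes grown overnight in DMEM with 10% heat-inactivated newborn calf serum, washed and held in PBS 5 min. Compound applied with 2-NBD-glucose ([…]) for 15 min at 37 °C. Cells washed, lysed in 0.1 M potassium phosphate pH 10 with 1% Triton X-100, DMSO added. Fluorescence read at ex 466/em 540 nm.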

[2] = molecular target: Glyceraldehyde-3-phosphate dehydrogenase (Oryctolagus cuniculus) (UniProt P46406); experiment: Induction of rabbit GAPDH tetramer segregation into monomers at 10 uM after 30 mins by SDS-PAGE
In short: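 Purified rabbit muscle GAPDH was incubated with compound at 0.4, 2 or 10 µM for 30 min at 4 °C. Samples were then chemically cross-linked, resolved by SDS-PAGE and silver-stained. Tetramer and monomer bands were compared.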

[3] = molecular target: Glyceraldehyde-3-phosphate dehydrogenase (Homo sapiens, UniProt P04406); experiment: Inhibition of GAPDH
In short: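 Purified rabbit muscle GAPDH was tested in vitro for its glycolytic enzymatic activity. The read-out was the half-maximal inhibitory concentration.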

[4] = molecular target: Glyceraldehyde-3-phosphate dehydrogenase (Mus musculus) (UniProt P16858); experiment: Inhibition of GAPDH in mouse 3T3L1 […] assessed as increase in Ptdlns(4, 5)P2 level by immunofluorescence method
In short: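 Whole 3T3-L1 cells given compound in PBS for 1 min, DMSO as control, then fixed in 4% formaldehyde. Stained with antibody to PtdIns(4,5)P2 and imaged by fluorescence microscopy (ex 488/em 510 nm). Intensity normalized to DMSO control; s.d. from 15 images over three independent experiments.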

[5] = molecular target: Glyceraldehyde-3-phosphate dehydrogenase (Mus musculus) (UniProt P16858); experiment: Inhibition of GAPDH in mouse 3T3L1 lysate assessed as inhibition of conversion of Ptdlns(3, 4, 5)P3 to PIP2 by fluorescent phosphoinositide TLC
In short: (§1)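 3T3-L1 preadipocyte lysate (5 µl) in 50 mM ammonium carbonate pH 8.0 with 2 mM DTT. Compound present, reaction started with C6-NBD6-PtdIns(3,4,5)P3 or PtdIns(4,5)P2, run 2 h at 25 °C. Products resolved by TLC on oxalate-treated silica. Hydrolyzed spot quantified as fraction of total fluorescence; s.d. from two independent experiments.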

Caenorhabditis elegans [6] = experiment: inhibition of GAPDH in Caenorhabditis elegans e1370 daf-2 mutant assessed as inhibition of dauer formation
In short: (§2)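 C. elegans daf-2 (e1370) kept in M9 buffer with 2% E. coli OP50 culture and compound ([…]), 4 d at 25 °C. Young adult-size animals counted in solution.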

3T3-L1 [7] = experiment: Inhibition of conversion of Ptdlns(3, 4, 5)P3 to PIP2 in GAPDH depleted mouse 3T3L1 lysate by fluorescent phosphoinositide TLC; type: functional
In short: (§3)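 3T3-L1 lysate immunodepleted of GAPDH, run in 25 µl ammonium carbonate/DTT buffer pH 8.0 with fluorescent PtdIns(3,4,5)P3 or PtdIns(4,5)P2 substrate. Run with or without exogenous GAPDH ([…]), compound tested in the presence of GAPDH, 2 h at 25 °C. Sampled every 20 min and resolved by TLC. Hydrolyzed/total spot fluorescence; two independent experiments.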

[8] = molecular target: Glyceraldehyde-3-phosphate dehydrogenase (Oryctolagus cuniculus) (UniProt P46406); experiment: Inhibition of rabbit GAPDH glycolytic activity at > 50 uM
Caenorhabditis elegans [9] = experiment: inhibition of GAPDH in Caenorhabditis elegans e1370 daf-2 mutant assessed as inhibition of dauer formation relative to control; in short: as §2
[10] = molecular target: Glyceraldehyde-3-phosphate dehydrogenase (Mus musculus) (UniProt P16858); experiment: Inhibition of GAPDH in mouse 3T3L1 lysate assessed as inhibition of conversion of Ptdlns(4, 5)P2 to PIP by fluorescent phosphoinositide TLC; in short: as §1
3T3-L1 [11] = experiment: Inhibition of conversion of Ptdlns(4, 5)P2 to PIP in GAPDH depleted mouse 3T3L1 lysate by fluorescent phosphoinositide TLC; type: functional; in short: as §3
[12] = molecular target: Glyceraldehyde-3-phosphate dehydrogenase (Mus musculus) (UniProt P16858); experiment: Induction of GAPDH tetramer segregation into monomers in mouse 3T3L1 lysate at […] after 3 hrs by immunoprecipitation method
[13] = molecular target: Glyceraldehyde-3-phosphate dehydrogenase (Oryctolagus cuniculus, UniProt P46406); experiment: Inhibition of rabbit GAPDH glycolytic activity
In short: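 Enzyme source was purified GAPDH from rabbit muscle, assayed in vitro for its glycolytic enzymatic activity. IC50 was reported as the half-maximal inhibitory concentration.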

[14] = Activation of PI3K assessed as tyrosine phosphorylation of p85 subunit

Chain of Glyceraldehyde-3-phosphate dehydrogenase (Mus musculus) (P16858 whole entry): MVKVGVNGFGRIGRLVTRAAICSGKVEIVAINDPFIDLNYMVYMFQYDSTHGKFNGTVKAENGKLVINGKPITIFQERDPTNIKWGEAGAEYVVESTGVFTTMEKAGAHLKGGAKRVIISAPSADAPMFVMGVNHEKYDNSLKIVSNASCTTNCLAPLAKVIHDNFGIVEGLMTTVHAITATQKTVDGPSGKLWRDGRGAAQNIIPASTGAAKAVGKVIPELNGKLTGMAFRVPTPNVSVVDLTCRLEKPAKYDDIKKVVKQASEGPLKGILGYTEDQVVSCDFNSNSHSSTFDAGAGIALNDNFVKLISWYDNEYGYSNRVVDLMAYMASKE
Chain of Glyceraldehyde-3-phosphate dehydrogenase (Oryctolagus cuniculus) (P46406 whole entry, looked up): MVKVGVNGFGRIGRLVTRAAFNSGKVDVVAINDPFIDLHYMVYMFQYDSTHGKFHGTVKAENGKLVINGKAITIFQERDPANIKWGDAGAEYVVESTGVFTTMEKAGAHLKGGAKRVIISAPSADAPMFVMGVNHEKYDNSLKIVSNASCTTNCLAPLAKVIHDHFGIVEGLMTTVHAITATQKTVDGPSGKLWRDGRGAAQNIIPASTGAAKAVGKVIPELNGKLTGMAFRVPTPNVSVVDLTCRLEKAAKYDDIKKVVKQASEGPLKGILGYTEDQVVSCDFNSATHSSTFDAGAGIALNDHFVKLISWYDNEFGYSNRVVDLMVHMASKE
Chain of Glyceraldehyde-3-phosphate dehydrogenase (Homo sapiens, UniProt P04406) (P04406 whole entry): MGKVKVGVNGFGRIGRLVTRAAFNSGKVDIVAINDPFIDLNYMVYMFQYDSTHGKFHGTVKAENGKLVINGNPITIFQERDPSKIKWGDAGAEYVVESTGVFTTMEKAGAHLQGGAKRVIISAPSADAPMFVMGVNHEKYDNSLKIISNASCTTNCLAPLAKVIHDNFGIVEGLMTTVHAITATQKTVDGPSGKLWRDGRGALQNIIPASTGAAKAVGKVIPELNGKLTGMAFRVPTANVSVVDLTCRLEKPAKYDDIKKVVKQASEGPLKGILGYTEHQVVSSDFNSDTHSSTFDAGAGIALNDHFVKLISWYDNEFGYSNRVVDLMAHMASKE
Chain of Glyceraldehyde-3-phosphate dehydrogenase (Oryctolagus cuniculus, UniProt P46406) (P46406 whole entry): as the sequence (P46406 whole entry, looked up) above

SMILES | inhibition [1] | Activity [2] | pIC50 [3] | inhibition [4] | inhibition [5] | inhibition (Caenorhabditis elegans [6]) | inhibition (3T3-L1 [7]) | inhibition [8] | inhibition (Caenorhabditis elegans [9]) [%] | inhibition [10] | inhibition (3T3-L1 [11]) | Activity [12] | pIC50 [13] | Activity [14]
NCCc1cc(O)c(O)cc1O [OXIDOPAMINE] | inactive | inactive | 5.10 |  |  |  |  |  |  |  |  |  |  | 
C#CCN(C)[C@H](C)Cc1ccccc1 |  | inactive |  |  |  |  |  |  |  |  |  |  |  | 
CCCCNc1nc(NCCOCCOCCNC(=O)c2ccccc2)nc(NCc2ccccn2)n1 | inactive | inactive |  | inactive | inactive | inactive | inactive | inactive |  |  |  |  |  | 
O=C(NCCOCCOCCNc1nc(NCCc2ccc(O)c(O)c2)nc(Nc2ccccc2)n1)c1ccccc1 | Dose-dependent effect | Active |  | Active | Active |  | Active |  | 18 | Active | inactive | Active | 4.82 | inactive
